# Measurements as given in ChEMBL document CHEMBL4513216, “Probing the Open Global Health Chemical Diversity Library for Multistage-Active Starting Points for Next-Generation Antimalarials” (ACS Infect Dis, 2020).
# Test: Toxicity liver stage against HepG2, at 10uM
# Type: cell-based
# Set-up: test concentration 10 uM, cell line HepG2-A16-CD81EGFP
# Details: human, HepG2-A16-CD81EGFP cells; read-out: INHIBITION
# Outline: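 Uninfected HepG2-A16-CD81EGFP cells, 3 × 10^3 per well, 1536-well, plated on prespotted compound at 10 μM final, parasite-free screening media added to match infected plates; puromycin 10 μM positive, DMSO 0.5% negative; run in parallel with 48 h PbLuc assay at 37 °C, 5% CO2; viability by CellTiter-Glo luminescence, normalized to controls.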
row,Structure (SMILES),cytotoxicity at 10 µM [%]
1,COc1ccc(-c2noc([C@@H]3C[C@@H](O)CN3C3CCN(C)CC3)n2)cc1,-1.16
2,COC(=O)Cn1c(C)cc(=O)n2nc(-c3cccs3)nc12,8.74
3,O=C(NCCCN1CCOCC1)c1ccc(-n2ccc3ccccc32)s1,-3.42
4,COc1cc(CN2CCCCCC2c2cccs2)cc(OC)c1OC (configuration not stated),33.3
5,Cc1cc(Cl)ccc1-n1ncc(C(=O)N(C)CCc2ccccn2)c1N,-7.3
6,O=C(O)c1cc(S(=O)(=O)Nc2cnn(C3CCOCC3)c2)ccc1F,-10.9
7,CC(C)NC(=O)c1nc2c(s1)CCCN2C(C)C,-143
8,CC(C)NC(=O)N1CCCC2(CC(C(=O)Nc3ccccc3)=NO2)C1 (configuration not stated),-3.36
9,COCC(=O)N1Cc2nccn2CC(COc2cccnc2)C1 (configuration not stated),5.41
10,Cc1nc(CN2CCOC3(CCCN(c4nccs4)C3)C2)cs1 (configuration not stated),16.3
11,Cc1csc(CN2CC[C@H]3C[C@@H](c4noc(C)n4)O[C@@H]3C2)n1,-1.2
12,CS(=O)(=O)NC[C@]12COC[C@H]1CN(C(=O)c1ncccn1)C2,4.9
13,CN(C)Cc1nn(C)c2c1CN(S(=O)(=O)c1ccccc1F)C2,5.6
14,CC(C)c1nnc2ccc(N3CCCC(C(=O)Nc4nccs4)C3)nn12 (configuration not stated),3.86
15,Cc1ccc(C)c(NC(=O)Nc2c[nH]c(=O)[nH]c2=O)c1,0.0452
16,COc1ccc(Nc2nc3c(C)nn(C)c3c(=O)n2C)c(C)c1,-6.06
17,CCCc1nc(NCCCOC)c2c(n1)c(C)nn2CC,24.6
18,CCC(CN1CCCC1)NC(=O)C1(c2ccc(F)cc2)CC1 (configuration not stated),-1.76
19,Cc1ccc(OCCN2CCC(c3nc(C)n4c(C)csc34)CC2)cc1,1.94
20,O=C(CCn1c(C(F)(F)F)cc2cccnc21)N1CCC(O)CC1,-28.5
21,COc1ccccc1C1=NOC(CC2(C(=O)O)CCOCC2)C1 (configuration not stated),-9.9
22,CC(=O)N1CCC(c2cnc(-c3c(C)nn(C)c3C)cn2)CC1,-33.6
23,Cc1ncc(CNC(=O)CCc2cccs2)c(C2CCCN2C)n1 (configuration not stated),-9.72

row,Structure (SMILES),cytotoxicity at 10 µM [%]
1,CCCN(C(=O)c1cnccn1)c1nc2c(s1)CCc1c-2cnn1C,-16.7
2,C=Cc1ccc(CN2CCCC3(CNC(=O)c4ccccc4O3)C2)cc1 (configuration not stated),-22.6
3,CS(=O)(=O)N1CCCC(Cc2cncc(Br)c2)CC1 (configuration not stated),2.16
4,Cc1ncc(C(=O)N2CCCC(Cc3nccs3)C2)cn1 (configuration not stated),-2.03
5,O=C1Nc2ccccc2CNC12CCN(CC1CCNC1)CC2 (configuration not stated),6.61
6,CC(O)CNC(=O)Nc1ccc(Br)cc1Br (configuration not stated),-1.45
7,CCCS(=O)(=O)NC(C)c1cccc(-n2cccn2)c1 (configuration not stated),3.65
8,CC(C)(C)CC(=O)N1CSCC1C(=O)NC1=NCCS1 (configuration not stated),17.9
9,COc1ccc(CNC(=O)c2ccoc2CN2CCNC(=O)C2)cc1,6.41
10,NC(c1ccccc1)c1ccc(OC(F)F)cc1 (configuration not stated),1.79
11,Cc1ccc(CN(C)C(=O)NCC(=O)NC(C)(C)C)s1,0.136
12,Cc1ccc(CN(C)C(=O)NCC(C)(C)CCS(C)(=O)=O)s1,6.24
13,CC(=O)N(C)CC(=O)NC(C)c1ccc(OCCC(C)C)cc1 (configuration not stated),8.59
14,Cc1nc(CC2CCCN(Cc3nc(N)c4ccccc4n3)C2)no1 (configuration not stated),-41.3
15,N#CCCN(Cc1ccco1)C(=O)CN1CCCC1c1cccs1 (configuration not stated),-2.56
16,COCCOc1ccc(NC(=O)N(CCCO)CC(C)(C)C)cn1,-7.85
17,COc1ccc(CCCC(=O)NCc2c(C)noc2C)cc1F,-6.35
18,COc1c(CNCc2ccc(N3CCOCC3)cc2)c(C)nn1C,2.1
19,Cc1cc(C)n(-c2cncc(NCCNS(C)(=O)=O)n2)n1,-3.98
20,Cc1ccc(F)cc1NC(=O)CNc1cccc2c1CCCC2,4.33
21,Cc1nn(C)c(N(C)C)c1CNCc1cnn(Cc2ccccc2)c1,-5.6
22,COc1cc(C(=O)N(CCC#N)Cc2ccccn2)ccc1C,11.3
23,CN(C)c1ccc(C(=O)N(CCO)CC2CC2)c(F)c1,5.25

row,Structure (SMILES),cytotoxicity at 10 µM [%]
1,COCCN(Cc1cccnc1)S(=O)(=O)c1cccc(F)c1F,-1.89
2,CC(C)c1n[nH]c(C2CN(C(=O)c3cc(C4CC4)on3)CCO2)n1 (configuration not stated),-1.7
3,O=C(C1CC=CC1)N1CCC2(CC1)OCCO2,6.9
4,CC(C)CC(=O)NCCCn1cncn1,-18.9
5,O=C(C[S+]([O-])C1CCCC1)NCCOc1cccc(Cl)c1 (configuration not stated),-143
6,CNS(=O)(=O)CCCN1CCN(C(C)c2cccnc2)CC1 (configuration not stated),-10.7
7,COc1ccc(CCNC(=O)CC(NC(N)=O)c2ccccc2)cc1 (configuration not stated),2.19
8,N#Cc1cc(N2CCC(S(N)(=O)=O)CC2)c2ccccc2n1,-5.03
9,O=c1[nH]c2csnc2c(=O)n1Cc1ccc(Br)cc1,5.41
10,COCCN1CCC(NCc2c(C)nn(C)c2N(C)C)CC1,-2.11
11,CS(=O)(=O)Cc1ccc(C(=O)NCc2ccc(Cl)cc2Cl)cc1,-47.6
12,O=C1C(Nc2ccc3nccnc3n2)CCN1c1ccccc1 (configuration not stated),0.562
13,Cc1nccn1C1CCCN(C(=O)Cn2ccc(=O)n(C)c2=O)C1 (configuration not stated),-5.17
14,O=C(CCCNC(=O)C1CCCO1)Nc1ccc(Cl)cc1 (configuration not stated),13.2
15,CN(CCOc1cccc(CNC(=O)C2CC2)c1)C1CCOCC1,-7.12
16,CCc1nc(CN2CCCC(N(C)Cc3cnn(C)c3)C2)no1 (configuration not stated),-14.5
17,CCc1nccn1C1CCCN(C(=O)c2cnc3ccccc3n2)C1 (configuration not stated),-4.61
18,Cc1cccc(N2CCN(CCCNC(=O)c3nccn3C)CC2)c1,-0.679
19,Cc1ccsc1C(=O)N1CCc2ncc(Cn3cccn3)n2CC1,-108
20,O=c1c(-c2ccnc(NC3CCCCC3)n2)cnc2sc(Cl)cn12,-6.22
21,CC(C)Nc1ncc(-c2csc(NC(=O)C[C@H]3COCCN3)n2)cn1,-8.69
22,CCCN1CCCn2nc(CNS(=O)(=O)c3cnn(CC)c3)cc2C1,-7.23
23,Cc1nn(C)c(C)c1CN(C)C(=O)c1cccc(CCC(C)(C)O)c1,3.13

row,Structure (SMILES),cytotoxicity at 10 µM [%]
1,Cc1ccc(OC2(C(=O)O)CCN(C(=O)c3ccccc3F)CC2)cn1,2.75
2,CCC(NC1Cc2ccccc2C1)c1ccc(S(C)(=O)=O)cc1 (configuration not stated),-2.02
3,O=C(CCc1cc(Cl)no1)N1CCCCC1CCn1ccnc1 (configuration not stated),-1.83
4,Cc1cc2ccccc2n1CCC(=O)N1CCC2(CC1)CNC(=O)C2,0.105
5,O=C1CCN(Cc2cnc3c(-c4ccccc4)cnn3c2)CCN1,11
6,O=C(NCCc1ccccc1)c1cn(CCNCc2cccnc2)nn1,-2.68
7,CCc1nc2c(N3CCCC(c4nccn4CCOC)C3)ncnc2o1 (configuration not stated),-11.2
8,Cc1cc(C(F)(F)F)nc(CNC(=O)CCC2CCCN(C)C2)n1 (configuration not stated),-53.9
9,Cc1cccc(C(C(=O)NCC2(O)CCCCC2)N(C)C)c1 (configuration not stated),-8.82
10,CC(C)CCC(=O)N1CCC(c2nnc(CN(C)CCO)n2C)CC1,0.832
11,CCc1nccn1CCC(=O)N1CC[C@H](CO)[C@H](O)C1,-1.2
12,NCCn1cc(C(=O)NCc2ccccc2Cn2cccn2)nn1,3.41
13,CCN(CC)C(=O)c1c(Br)cnn1CC,2.63
14,CCN(CC)C(=O)c1ccc(CNc2cncc(-n3cccn3)n2)cc1,7.18
15,Cc1cn2c(n1)CCC(NC(=O)CCCn1cncn1)C2 (configuration not stated),-9.12
16,CCC(NC(=O)c1ccoc1)c1ccccc1OCC(=O)N1CCCC1 (configuration not stated),-4.31
17,Cc1ccc(C(=O)N2CCC(Oc3ccccc3)CC2)c(=O)[nH]1,-1.01
18,CC(C)Oc1ccc(C(=O)NCc2ccc3c(c2)CCCN3C)cn1,-6.63
19,CC(C)c1nc(CN(C)C2CCN(CCn3cc(C#N)cn3)C2)no1 (configuration not stated),-6.29
20,CCn1nc2c(cc1=O)CN(CC(=O)Nc1nncs1)CC2,-0.284
21,Cc1cnn(CC2CCCN2C(=O)c2cc3ccccc3c(=O)[nH]2)c1 (configuration not stated),-4.77
22,O=C(CCc1ccccc1)N1CCCCC1Cn1cccn1 (configuration not stated),3.78
23,CCc1nnc2n1CCN(CCC(=O)Nc1cc(C)on1)C2,4.23

row,Structure (SMILES),cytotoxicity at 10 µM [%]
1,Cc1nn(C)c(C)c1C1CCCN1C(=O)CCc1cscn1 (configuration not stated),-3.66
2,Cn1ccnc1CN1CCCN(C(=O)c2ccc(Cl)o2)CC1,-7.03
3,Cc1cc(CN(C)C(=O)NC2CCCN(c3ncccn3)C2)no1 (configuration not stated),-7.26
4,Cc1ncc(CN(C)C2CCCN(Cc3noc(C4CC4)n3)C2)s1 (configuration not stated),-13.5
5,c1ncn(CC2CCCN(Cc3nc(C4CC4)no3)C2)n1 (configuration not stated),-12.9
6,O=C1OCCC1N1CCN(C(=O)Cc2c[nH]c3ccccc23)CC1 (configuration not stated),-7.03
7,Cc1nc(CN2C(=O)CCC23CCN(Cc2cccn2C)CC3)cs1,0.676
8,O=C(NCc1ccncc1)c1nc2c(o1)CN(C(=O)c1cccnc1)C2,1.21
9,CN1CCC2(CCCN(C(=O)c3cncn3C)C2)CC1,-0.757
10,O=C(CC1CC1)N1CC[C@H]2[C@@H]1CCC(=O)N2Cc1ccncc1,-5.15
11,CN(C)CCN1CCOCC2(CCCN(C(=O)Cc3ccccc3)C2)C1 (configuration not stated),2.14
12,CS(=O)(=O)N1CC[C@]2(C[C@@H](Oc3ccccn3)CO2)C1,-144
13,Cc1ccc(-c2ccc(CC3NCCN(C)C3=O)cc2)cc1 (configuration not stated),-25
14,Cn1nnc2c1C(COCc1cccnc1)CN(Cc1ccoc1)C2 (configuration not stated),-2.55
15,CC(C)N(C)Cc1nnc2n1CCN(S(=O)(=O)C1CC1)CC2,-1.13
16,CC(C)CN1CCC2(CCN(Cc3nccs3)CC2)C1=O,-5.77
17,Cc1cncc(C(=O)N2CC[C@@H]3[C@H]2CCC(=O)N3CCN(C)C)c1,-4.84
18,CC(C)Cn1cc2nc(N)[nH]cc-2c1=O,5.26
19,COc1ccc(-c2ncccc2C(=O)N2C[C@@H]3CC[C@H]2C3)cn1,6.42
20,Cc1nnsc1CN1C[C@@H]2CC[C@H]1CN(Cc1ccc(F)cc1)C2,-7.44
